From PMC9305226 (Clinical Pharmacology in Drug Development, 2022)

Assays:
Format in all cases: in vivo, human
[1] = tested on: healthy Japanese male subjects; assay: Safety and tolerability of single doses; settings: single s.c. 0.3 U/kg, healthy Japanese men; all TEAEs mild or moderate
[2] = Plasma insulin lispro pharmacokinetics after a single subcutaneous dose; settings: for median tmax: healthy Japanese men, single s.c. 0.3 U/kg, plasma, n = 36
Method in brief: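 Venous blood drawn into K-EDTA tubes predose, then every 15–60 min over the 10 h clamp. Samples centrifuged within 20 min; plasma held at –60 to –80°C. Analysis by LC-MS/MS specific for lispro over endogenous insulin: protein precipitation plus solid-phase extraction, bovine insulin internal standard, C18 gradient at 40°C. Calibration was 1/x2-weighted linear over 100–8000 pg/mL. Noncompartmental parameters; log-values by mixed model, ratios back-transformed.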

[3] = tested on: healthy Japanese male subjects; assay: 10-hour euglycemic clamp; settings: ratio of geometric means, linear mixed effects model, n = 36, 95%CI
Method in brief: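 Randomized double-blind 2-period crossover, single s.c. 0.3 U/kg per period, 7–18 day washout. After ≥10 h overnight fast, baseline BG was the mean of readings at –30, –20, –10 and –1 min (clamp skipped if <70 mg/dL). BG measured every 1 min; 10% glucose infusion auto-adjusted to hold BG 5 mg/dL below baseline for 10 h. Body-weight-standardized GIR smoothed (LOESS, tension 0.06). Log-parameters analysed by mixed model (period, sequence, treatment fixed; subject random), back-transformed.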

[4] = ratio of geometric means, linear mixed effects model, n = 36, 90%CI

In the case of insulin lispro [SAR‐Lis], the “Tolerability of single doses” value [1] is reported as “well tolerated”, the median tmax [2] is reported as 1 h and the “AUCinf, Mean Ratio SAR‐Lis/Ly‐Lis‐Jp, point estimate (90%CI)” value [2, 4] is reported as 1.00 (0.97‐1.02). The “AUClast, Mean Ratio SAR‐Lis/Ly‐Lis‐Jp, point estimate (90%CI)” value [2, 4] was 1.00 (0.97‐1.02), the “Cmax, Mean Ratio SAR‐Lis/Ly‐Lis‐Jp, point estimate (90%CI)” value [2, 4] was 0.99 (0.93‐1.05) and the “t1/2z, Mean Ratio SAR‐Lis/Ly‐Lis‐Jp, point estimate (90%CI)” value [2, 4] was 1.03 (0.96‐1.11). For the same substance, the “GIRmax, Mean Ratio SAR‐Lis/Ly‐Lis‐Jp, point estimate (95%CI)” value [3] was 1.07 (1.00‐1.15) and the “GIR‐AUC0‐10h, Mean Ratio SAR‐Lis/Ly‐Lis‐Jp, point estimate (95%CI)” value [3] was 1.07 (0.99‐1.15).

With “insulin lispro [Ly‐Lis‐Jp, reference compound]” the “Tolerability of single doses” value [1] was “well tolerated” and the median tmax [2] was 1 h.
